Casp6 inh – human caspase-6 inhibitors, primary screen, biochemical, VEID-R110 fluorescence, single point, set 2 | purified caspase-6, Z-VEID-R110 cleavage fluorescence | inhibition, % at 12.5 µM | hit rate 0.53% among 350,000;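 active = mean inhibition across replicates at least about 35%, with every replicate also reaching that limit, limit read from the data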;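 note: 0% = median of neutral control wells and 100% = no fluorescence left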
NSD2 inh – NSD2 histone methyltransferase inhibitors, primary screen, biochemical, AlphaScreen, single concentration, set 2. Histone-lysine N-methyltransferase NSD2 (Homo sapiens), O96028. NSD2 peptide methylation, 120 min. inhibition, % at 12.5 µM. hit rate 0.54% among 310,000; in the data active = inhibition above about 50%
Target sequence (O96028 whole entry, looked up): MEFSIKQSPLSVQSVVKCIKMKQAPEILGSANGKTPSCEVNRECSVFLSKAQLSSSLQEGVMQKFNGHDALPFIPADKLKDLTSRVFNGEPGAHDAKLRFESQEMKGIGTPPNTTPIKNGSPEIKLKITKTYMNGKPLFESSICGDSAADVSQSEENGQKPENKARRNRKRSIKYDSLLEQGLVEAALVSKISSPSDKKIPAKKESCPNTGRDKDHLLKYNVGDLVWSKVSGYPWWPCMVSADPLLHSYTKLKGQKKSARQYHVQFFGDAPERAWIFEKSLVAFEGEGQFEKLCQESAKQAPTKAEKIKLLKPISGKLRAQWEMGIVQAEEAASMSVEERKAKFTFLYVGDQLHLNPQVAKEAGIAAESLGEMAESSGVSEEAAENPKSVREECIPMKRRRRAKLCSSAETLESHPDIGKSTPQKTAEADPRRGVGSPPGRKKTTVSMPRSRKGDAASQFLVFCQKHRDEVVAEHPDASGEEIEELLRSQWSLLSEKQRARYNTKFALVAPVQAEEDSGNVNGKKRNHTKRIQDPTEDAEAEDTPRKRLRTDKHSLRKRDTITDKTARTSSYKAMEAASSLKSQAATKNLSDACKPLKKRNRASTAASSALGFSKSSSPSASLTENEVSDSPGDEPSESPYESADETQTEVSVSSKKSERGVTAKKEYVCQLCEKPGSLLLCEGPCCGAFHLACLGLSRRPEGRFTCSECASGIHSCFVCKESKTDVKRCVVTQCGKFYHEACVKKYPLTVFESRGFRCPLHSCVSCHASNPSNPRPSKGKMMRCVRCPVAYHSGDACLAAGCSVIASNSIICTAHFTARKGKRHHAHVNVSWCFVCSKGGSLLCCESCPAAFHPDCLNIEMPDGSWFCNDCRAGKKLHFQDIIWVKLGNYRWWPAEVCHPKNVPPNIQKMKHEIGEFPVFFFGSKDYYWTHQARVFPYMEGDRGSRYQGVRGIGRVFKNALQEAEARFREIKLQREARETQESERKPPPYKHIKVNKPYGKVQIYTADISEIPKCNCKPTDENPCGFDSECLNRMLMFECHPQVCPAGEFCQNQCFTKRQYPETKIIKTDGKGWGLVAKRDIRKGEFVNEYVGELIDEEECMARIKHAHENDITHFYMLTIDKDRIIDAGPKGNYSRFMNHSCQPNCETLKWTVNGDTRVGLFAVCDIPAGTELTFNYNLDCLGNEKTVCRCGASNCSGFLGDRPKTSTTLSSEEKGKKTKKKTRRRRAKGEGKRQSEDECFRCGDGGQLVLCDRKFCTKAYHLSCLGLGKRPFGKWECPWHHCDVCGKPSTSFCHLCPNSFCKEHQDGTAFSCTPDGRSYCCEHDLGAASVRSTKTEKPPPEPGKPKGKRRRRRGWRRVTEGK
MBD2 DNA inh – inhibitors of MBD2 binding to methylated DNA, primary screen, biochemical, TR-FRET, DNA-binding domain, human; MBD2 binding to methylated oligonucleotide; inhibition, % at 4.4 µM; hit rate 0.31% among 370,000; AID 686964, 2013; in the data active = inhibition above about 13%
LEDGF integ inh – blockers of LEDGF/p75-dependent integrase strand transfer – biochemical, TR-FRET, high throughput, primary screen; HIV-1 integrase (with human LEDGF/p75); TR-FRET IN-LEDGF/p75 DNA integration, Eu/Cy5; inhibition, % at 3.7 µM; hit rate 0.64% among 370,000; AID 743269, 2014;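 active = inhibition above the screen-wide mean plus 3 SD, cut at about 13% in these data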;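 note: signal is the Cy5 over europium emission ratio at 671 and 618 nm; 0% = plate median of compound wells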
TDP2 absorb – human TDP2 enzyme inhibitors, primary screen, biochemical, epi absorbance, recombinant enzyme; Tyrosyl-DNA phosphodiesterase 2 (Homo sapiens), O95551; T5PNP hydrolysis, p-nitrophenol absorbance 415 nm; inhibition, % at 12.8 µM; AID 720702, 2013; hit rate 0.34% among 370,000;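 active = inhibition above the mean of all tested compounds plus 3 SD, set per campaign, cut at about 25% in these data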;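 note: 0% = DMSO with enzyme and 100% = buffer with substrate but no TDP2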
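System – recombinant human TDP2 · Amount – 120 nM TDP2 per well · Buffer or medium – Mg2+-containing Tris-HCl buffer, pH 7.5 · Reagent – T5PNP substrate, 5 mM · Dosing – 12.8 µM single point, 1% DMSO · Incubation – 2 h at 37 °C · Measured by – epi absorbance · Read-out basis – percent inhibition · Benchmarks – high control without enzyme, low control DMSO plus TDP2 · Repeats – singlicate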
UHRF1 binding – UHRF1 methylated DNA binding inhibitors, primary screen, counter-screen for MBD2 inhibitor project, biochemical, TR-FRET, human UHRF1, single concentration | hit rate 0.75% among 370,000 | E3 ubiquitin-protein ligase UHRF1 (Homo sapiens), Q96T88 | UHRF1 binding to methylated oligo | inhibition, % at 4.4 µM; in the data active = inhibition above about 21%;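 note: UHRF1 SRA domain binding a hemimethylated CpG hairpin DNA probe; 0% = median of test compound wells and 100% = reference inhibitor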
IN multimer up – HIV-1 IN multimer formation enhancers, counter-screen for LEDGF/p75 integration inhibitor project, biochemical, TR-FRET | shares compounds with LEDGF integ inh | TR-FRET HIV-1 integrase multimerization | activation, % at 7.7 µM | hit rate 17% among 2,000; in the data active = activation above about 8.9%
TR-FRET interf – TR-FRET optical interference artefacts, confirmation, artefact control for LEDGF/p75-dependent integration inhibitor project, biochemical, HIV-1 IN multimerization; shares compounds with LEDGF integ inh; TR-FRET optical interference counterscreen; inhibition, % at 7.7 µM; 2,000 tested, under 10 active; AID 1053135, 2014;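 active = inhibition above the mean over all tested compounds plus 3 SD, which no compound reached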;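 note: 0% = integrase with antibodies and DMSO and 100% = antibodies without integrase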
LEDGF integ conf – inhibitors of HIV-1 IN-LEDGF/p75 DNA integration, confirmation, biochemical, TR-FRET; shares compounds with LEDGF integ inh; TR-FRET LEDGF/p75-dependent HIV-1 integration; inhibition, % at 3.7 µM; hit rate 36% among 2,000; AID 1053136, 2014; in the data active = inhibition above about 14%
* marks the source's active call; other numbers are inactive results; . = no result given. Compounds with a hit are over-represented: about 1.8% of the library has one in this group of screens.

SMILES	Casp6 inh	NSD2 inh	MBD2 DNA inh	LEDGF integ inh	TDP2 absorb	UHRF1 binding	IN multimer up	TR-FRET interf	LEDGF integ conf
COC(=O)C1CN(Cc2cn(Cc3ccc(C)cc3)nn2)CCS(=O)(=O)N1Cc1ccccc1 (stereo not drawn)	.	.	5.0	3.6	-9.6	11.2	.	.	.
O=C(/C=C/c1ccc([N+](=O)[O-])cc1)/C=C/c1ccco1	19.2	-4.1	10.4	22.0*	13.2	17.1	0.3	-1.3	47.3*
C[C@H](CO)N1C[C@H](C)[C@@H](CN(C)C(=O)Nc2ccc3c(c2)OCO3)Oc2ccc(NC(=O)Cc3ccccc3)cc2CC1=O	-1.4	.	.	.	.	.	.	.	.
CCS(=O)(=O)Nc1ccc2c(c1)C(=O)N(C)C[C@H](OC)[C@@H](C)CN(Cc1ccccn1)[C@H](C)CO2	-0.6	.	.	.	.	.	.	.	.
C[C@H](CO)N1C[C@H](C)[C@H](CN(C)C(=O)CN(C)C)Oc2cc(C#CC(C)(C)O)ccc2S1(=O)=O	0.8	.	.	.	.	.	.	.	.
COc1ccc2[nH]c3c(NCCN4CCCCC4)ncnc3c2c1	.	17.7	.	.	.	.	.	.	.
O=C(COC(=O)C1CCCCC1)Nc1cc([N+](=O)[O-])ccc1F	-2.4	-3.4	-0.4	-2.7	-2.3	-2.8	.	.	.
O=C(O)CCCC(=O)Nc1ccc(N2CCCC2)cc1	.	-3.2	-1.8	13.8*	1.7	21.0*	12.3*	-61.9	13.2
O=C(NC[C@H]1CC[C@H]2[C@H](CN2C(=O)C2CC2)O1)c1cnccn1	-2.3	.	.	.	.	.	.	.	.
O=[N+]([O-])c1ccc(/C=[N+](\[O-])[C@@H]2CCCC[C@@H]2/[N+]([O-])=C/c2ccc([N+](=O)[O-])o2)o1	27.2	12.4	-3.5	18.6*	5.3	-0.6	-0.5	1.9	33.6*
O=C(O)c1cccc(Cl)n1	2.8	-1.4	-4.5	82.8*	3.9	-0.2	1.6	-8.1	-4.5
CCCCOc1ncnc2c1[nH]c1ccc(OCC)cc12	.	-2.4	-7.5	-1.0	2.9	-1.8	.	.	.
CC(C)C(C(=O)Nc1ccc2c(c1)OCO2)N1C(=O)c2ccccc2C1=O (stereo not drawn)	.	1.9	-0.6	3.6	3.4	-1.3	.	.	.
COC(=O)CN1C(=O)[C@H]2[C@@H](/C=C/c3ccccc3)N3C(=O)CN(Cc4ccccc4)C(=O)[C@@]3(C)[C@H]2C1=O	-1.1	.	0.8	81.2*	-6.4	-2.4	0.3	-1.7	-17.2
COc1cc(C(=O)Nc2ccccc2SCc2cc(=O)n3nc(C)sc3n2)cc(OC)c1OC	-2.0	2.5	4.3	-1.0	2.6	2.2	.	.	.
CC1(c2nnc(Cc3ccccc3)o2)CC(c2cccnc2)=NO1 (stereo not drawn)	0.4	.	-2.1	92.5*	5.1	6.2	-0.1	0.4	-0.6
O=C(N/N=C/c1ccc2ncccc2c1)c1cc(-c2cccs2)nc2ccccc12	-2.0	-3.4	-1.5	22.6*	-4.0	1.2	0.1	-0.5	-2.0
O=C(O)C(C(=O)/C=C/c1ccco1)=C1SCCS1	.	5.4	-1.8	17.5*	-5.0	19.9	0.9	-4.6	32.5*
COC(=O)c1ccc(CN2CC(=O)N3[C@@H](CO)[C@H](c4ccc(-c5ccccc5F)cc4)[C@@H]3C2)cc1	-0.4	.	.	.	.	.	.	.	.
C/C=C/c1ccc([C@H]2[C@@H](CO)N(C(=O)CN(C)C)[C@@H]2CNC(=O)CC)cc1	1.6	.	.	.	.	.	.	.	.
Cc1nn(-c2cc(C(F)(F)F)ccc2Cl)c2nc(C(F)(F)F)[nH]c(=O)c12	.	-2.9	3.7	82.5*	-7.1	5.9	-0.2	1.1	1.2
CCOc1cccc(=O)c2c(C)n(Cc3ccco3)c(C)c12	.	1.6	0.3	31.0*	-5.1	1.9	1.0	-4.8	12.8
CCc1ccc(S(=O)(=O)/N=C2\C=C(Nc3ccc(O)cc3)C(=O)c3ccccc32)cc1	.	28.6	.	.	.	.	.	.	.
COc1cccc(NC(=O)C2CC(=O)N=C(N)S2)c1 (stereo not drawn)	.	5.0	-5.5	16.9*	5.3	-1.6	0.3	-1.7	1.0
CCC(=O)Oc1ccc2c(c1)O/C(=C\c1ccco1)C2=O	58.5*	1.3	5.5	25.4*	-6.2	20.5	7.1	-35.7	10.3
SMILES	Casp6 inh	NSD2 inh	MBD2 DNA inh	LEDGF integ inh	TDP2 absorb	UHRF1 binding	IN multimer up	TR-FRET interf	LEDGF integ conf
CC1Cc2ccccc2N1C(=O)CSCC(=O)O (stereo not drawn)	.	0.6	-0.3	15.9*	-2.0	-0.4	0.7	-3.6	-3.5
CCCCCOC(=O)CC(C(=O)OCCCCC)N1CCCCC1 (stereo not drawn)	.	6.3	3.1	13.7*	3.8	-3.2	-0.4	1.1	-17.2
COc1cccc(S(=O)(=O)N[C@@H]2C=C[C@H](CC(=O)NC3Cc4ccccc4C3)O[C@@H]2CO)c1	-0.2	.	.	.	.	.	.	.	.
CN1C(=O)c2cc(NC(=O)c3cscn3)ccc2OC[C@@H]2O[C@@H](CC(=O)N3CCCCC3)CC[C@H]21	-4.1	.	.	.	.	.	.	.	.
Cc1ccc(C)c(OCC(=O)N(Cc2nnc(-c3ccccc3Cl)o2)C2CC2)c1	1.2	-2.1	2.7	-0.1	-1.7	-1.1	.	.	.
O=C1c2ccccc2C(=O)c2c1cccc2N1CCCC1	4.8	43.0	-4.4	30.0*	12.9	11.9	3.1	-11.0	2.4
C[C@H](CO)N1C[C@H](C)[C@@H](CN(C)C(=O)CCCN(C)C)OCCCC[C@H](C)Oc2ccc(NS(=O)(=O)c3cccs3)cc2C1=O	-19.7	.	.	.	.	.	.	.	.
COc1ccsc1S(=O)(=O)Nc1ccc(C(O)(C(F)(F)F)C(F)(F)F)cc1	.	-2.3	.	.	.	.	.	.	.
CCC(=O)N1C[C@@H](C)[C@@H](OC)CN(C)C(=O)c2cc(NC(=O)CC(F)(F)F)ccc2OC[C@H]1C	0.2	.	.	.	.	.	.	.	.
C=C[C@@H](COC(C)=O)N(Cc1ccccc1[N+](=O)[O-])S(=O)(=O)c1ccc(Br)cc1	1.6	.	.	.	.	.	.	.	.
CCOc1ccc(N2CSC3=C(C#N)C(c4ccco4)CC(=O)N3C2)cc1 (stereo not drawn)	23.3	.	28.7*	46.9*	33.5*	67.0*	15.0*	-75.6	40.5*
CCOC(=O)[C@@H]1[C@H]2COc3cc(OC)ccc3[C@@H]2N2C(=O)N(c3cccc(C)c3)C(=O)[C@]12C	-0.9	.	0.4	-1.1	10.5	-2.0	.	.	.
